Results on 14 compounds are retold here after PubChem BioAssay.

Activity calls are given as the source filed them.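 How the source made its calls, unless noted: active means inhibition above 20% together with a positive visual image hit; inconclusive means visual image hit but inhibition not above 20%; inactive means no visual image hit.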

Test [1] can be described thus: inhibitors of TNFa-induced NFkB p65 translocation, primary screen, imaging, HUVEC, MLSMR starter and 10KST1 sets (AID 438).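 Further: compound added about 3h40 before a 20 min TNFalpha stimulation.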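 On inhibition: signal is the nuclear over cytoplasmic p65 intensity ratio per well.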 The conditions noted are these: HUVEC TNFa-induced p65 nuclear translocation; cell count: measured here: nuclei count (cytotoxicity indicator), at 2.08 µM; inhibition: at 2 µM, stronger effect = higher value, 0% TNFa-plus-vehicle, 100% no-TNFa wells.
Test [2] can be described thus: inhibitors of mutant huntingtin aggregation, primary screen, imaging, exon1htt(103Q)mCFP cells, high-content imaging (AID 483;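 active means visual image review flags a hit and inhibition of aggregation exceeds 20%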;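 further: compound exposure lasted 3 days before fixation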;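 on nuclei count: percent of the per-plate median nuclei count of sample wells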). Particulars: exon1htt(103Q)mCFP cell line, aggregate imaging, at 2 µM; inhibition of aggregation: stronger effect = higher value; nuclei count: measured here: cell count, toxicity.
Test [3] is described as follows: inhibitors of E-selectin induction by TNFa, primary screen, imaging, HUVEC, immunofluorescence, MLSMR starter and 10KST1 sets (AID 487;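 active means visually confirmed hit in the image check and inhibition above 20%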;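 on inhibition: signal is fraction of cell area covered by stained E-selectin grains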;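 on nuclei count: 100% = median nuclei count of all wells on the same plate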). The conditions noted are these: HUVEC TNFalpha-induced E-selectin immunofluorescence imaging, at 2 µM; inhibition: stronger effect = higher value; nuclei count: measured here: cell number, toxicity.
In test [4] the target is Voltage-gated potassium channel subunit beta-2 (Rattus norvegicus) (UniProt P62483). Kind of test: KvBeta enzyme negative modulators, primary screen, biochemical, NADPH fluorescence (AID 622;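 active means fluorescence slope higher than the sample average by over 3 SD, cut at about -0.22 in these data, passing the limit was not always enough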;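 further: slope of raw intensity against log time taken from 70 to 1610 s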). The conditions noted are these: recombinant KvBeta, 4-cyanobenzaldehyde reduction, at 10 µM, stronger effect = higher value.
Test [5] shares this target. Kind of test: KvBeta positive modulators, primary screen, biochemical, NADPH fluorescence (AID 623;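 active means NADPH fluorescence slope more negative than the mean of all samples by about 3 SD, 99.7% confidence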;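 further: fluorescence intensity change per second fitted from 20 to 320 s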). Particulars: Recombinant KvBeta, NADPH fluorescence decrease slope, 10 min; at 10 µM; stronger effect = lower value.
Test [6] addresses Muscarinic acetylcholine receptor M4 (Homo sapiens) (UniProt P08173). In words: compounds altering M4/GIRK thallium flux, either direction, primary screen, M4 allosteric agonist project, cell-based, HEK293 M4/GIRK, BTC-AM (AID 625;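 active means fluorescence slope after compound addition differing from the mean of all tested samples at 99.7% confidence, mostly higher but some lower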;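 further: thallium influx through GIRK channels coupled to M4 in HEK293 cells with BTC-AM dye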). Particulars: at 10 µM, actives lie on both sides. Summed up: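 Material: M4/GIRK1/GIRK2 stable HEK293 cell line. Medium: pH 7.3 thallium assay buffer. Dosing: single compound concentration, 10 µM final. Schedule: 1 h dye loading, 2 min kinetic read. Measured by: kinetic fluorescence with BTC-AM dye. Read-out: post-addition slope, 15–24 s, of baseline-normalized fluorescence. Benchmarks: carbachol and DMSO controls.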

A short description of test [7]: inhibitors of Sendai virus-induced IRF3 signaling, primary screen, TLR/RLR signaling modifier project, cell-based, Sendai virus stimulus, luciferase, 10K MLSCN set (AID 602276;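 active means inhibition at or above 50% at 10 µM; inactive means inhibition below 50%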;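 further: firefly luciferase from ISG56 promoter only with Renilla not read in this screen; 0% = Sendai virus plus DMSO and 100% = medium plus DMSO without virus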). The conditions noted are these: HEK293 RL24 IRF3 luciferase reporter, at 10 µM, stronger effect = higher value.
Test [8] is described as follows: inhibitors of poly I:C-induced TLR3 signaling, primary screen, cell-based, poly I:C stimulus, luciferase, 10K MLSCN set (AID 602277;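 active means inhibition of the reporter signal at or above 50%; inactive means inhibition below 50%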). Particulars: HEK293-TLR3 RL24 IRF3 luciferase reporter, at 10 µM, stronger effect = higher value.

Muscarinic acetylcholine receptor M4 (Homo sapiens), sequence (P08173 whole entry, looked up): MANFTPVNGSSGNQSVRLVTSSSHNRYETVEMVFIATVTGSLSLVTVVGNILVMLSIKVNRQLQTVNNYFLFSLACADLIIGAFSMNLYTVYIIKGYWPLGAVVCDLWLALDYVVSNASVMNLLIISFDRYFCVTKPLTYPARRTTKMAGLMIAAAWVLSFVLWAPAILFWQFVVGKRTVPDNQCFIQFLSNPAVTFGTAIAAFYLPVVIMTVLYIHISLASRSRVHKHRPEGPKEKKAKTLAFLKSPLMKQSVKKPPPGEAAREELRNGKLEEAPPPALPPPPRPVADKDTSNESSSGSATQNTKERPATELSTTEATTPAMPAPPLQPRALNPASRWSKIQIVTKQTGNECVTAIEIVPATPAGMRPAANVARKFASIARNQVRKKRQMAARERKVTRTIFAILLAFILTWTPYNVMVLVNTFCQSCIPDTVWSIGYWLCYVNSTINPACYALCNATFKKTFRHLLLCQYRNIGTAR
Voltage-gated potassium channel subunit beta-2 (Rattus norvegicus), sequence (P62483 whole entry, looked up): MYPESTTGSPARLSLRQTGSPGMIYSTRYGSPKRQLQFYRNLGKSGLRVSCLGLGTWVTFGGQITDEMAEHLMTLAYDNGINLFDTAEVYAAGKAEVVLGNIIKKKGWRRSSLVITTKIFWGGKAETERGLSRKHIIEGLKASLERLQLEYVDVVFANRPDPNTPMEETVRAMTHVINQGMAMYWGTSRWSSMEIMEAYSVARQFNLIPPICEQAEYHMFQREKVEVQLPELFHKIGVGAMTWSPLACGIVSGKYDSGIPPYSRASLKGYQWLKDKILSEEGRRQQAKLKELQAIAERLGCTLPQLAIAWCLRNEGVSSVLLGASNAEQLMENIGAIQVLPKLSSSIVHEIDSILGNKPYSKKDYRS

Consider `CCCCC(c1nnnn1C1CCCC1)N1CCN(C2CCCCC2)CC1` (centres undefined), for which the cell count in test [1] came out at 625. In addition, the inhibition in test [1] was -40.8% (inactive); in test [3], -57.4% (inactive); in test [7], 10% (inactive); in test [8] it was 39.4% (inactive). Moreover, the inhibition of aggregation in test [2] is -12% (inactive). Besides, the nuclei count was found to be 100% in test [2] and 111% in test [3]. In addition, the fluorescence slope in test [4] was -0.314 (inactive); in test [6], 0.00481 (inactive). The NADPH fluorescence slope in test [5] is -3.5e-05 (inactive).

As to `CC(C(=O)N1CC2(C)CC1CC(C)(C)C2)N1C(=O)c2ccccc2C1=O` (centres undefined), the cell count in test [1] turned out to be 239. Also, the inhibition in test [1] is 5.1% (inactive); in test [3] it was -114% (inactive); in test [7] it was 20.7% (inactive); in test [8], 17.3% (inactive). For the same compound, the inhibition of aggregation in test [2] was 14.3% (inactive). The figures for the nuclei count in test [2] and in test [3] were 99.8% and 95.5%, respectively. Besides, the figures for the fluorescence slope in test [4] and in test [6] were -0.504 (inactive) and 0.00376 (inactive), respectively. The NADPH fluorescence slope in test [5] is -5.6e-05 (inactive).

As for `CCOC(=O)C1CCCN(C(=O)c2ccc(CS(=O)(=O)Cc3ccccc3C)o2)C1` (centres undefined), the cell count in test [1] was 419. Further, the inhibition in test [1] is 10.9% (inactive); in test [3], -57.8% (inactive); in test [7] it was -2.6% (inactive); in test [8], 5.13% (inactive). Besides, the inhibition of aggregation in test [2] was 19.5% (inactive). The nuclei count was 76.5% in test [2] and 93.9% in test [3]. For the same compound, the fluorescence slope was -0.595 (inactive) in test [4] and 0.00695 (inactive) in test [6]. Further, the NADPH fluorescence slope in test [5] was 4.2e-06 (inactive).

As for `CC1CCN(C(=O)c2ccc(C(=O)N3CCC(C)CC3)cc2)CC1`, in test [1], the cell count came out at 348. In addition, the inhibition is 4.7% (inactive) in test [1], 33.2% (inactive) in test [3], 12.9% (inactive) in test [7] and 12.8% (inactive) in test [8]. Further, the inhibition of aggregation in test [2] is 2.4% (inactive). For the same compound, the nuclei count in test [2] worked out at 95.8%; in test [3], 76.8%. Besides, the figures for the fluorescence slope in test [4] and in test [6] were -0.459 (inactive) and 0.00464 (inactive), respectively. For the same compound, the NADPH fluorescence slope in test [5] was -3e-05 (inactive).

Regarding `Fc1c(F)c(F)c(CSc2nc3ccccc3[nH]2)c(F)c1F`, the cell count in test [1] is 423. Moreover, the inhibition in test [1] was 0% (inactive); in test [3] it was -40.6% (inactive); in test [7] it was -6.35% (inactive); in test [8], -46.6% (inactive). Also, the inhibition of aggregation in test [2] was 28.9% (inactive). The values for the nuclei count in test [2] and in test [3] were 82.8% and 86.2%, respectively. For the same compound, the fluorescence slope was -0.562 (inactive) in test [4] and 0.0075 (inactive) in test [6]. Besides, in test [5], the NADPH fluorescence slope is -3.7e-05 (inactive).

As for `O=C(NC(NC1CCS(=O)(=O)C1)C(=O)c1cccs1)c1ccccc1` (centres undefined), the cell count in test [1] stood at 269. The inhibition in test [1] was 3.9% (inactive); in test [3], 12.8% (inactive); in test [7] it was 7.41% (inactive); in test [8] it was 18.4% (inactive). In addition, the inhibition of aggregation in test [2] was 0.8% (inactive). Besides, the nuclei count in test [2] was found to be 101%; in test [3] it was 96.3%. In addition, the fluorescence slope was -0.572 (inactive) in test [4] and 0.00591 (inactive) in test [6]. For the same compound, the NADPH fluorescence slope in test [5] is -2.1e-05 (inactive).

On to `COC(=O)c1cc(NC(=O)C2COc3ccccc3O2)cc(C(=O)OC)c1` (centres undefined), for which the cell count in test [1] was 462. Besides, the inhibition is 6.8% (inactive) in test [1], -15.6% (inactive) in test [3], 11.6% (inactive) in test [7] and -7.02% (inactive) in test [8]. Moreover, the inhibition of aggregation in test [2] was 16.1% (inactive). Moreover, the nuclei count in test [2] amounted to 101%; in test [3], 107%. Further, the fluorescence slope was -0.517 (inactive) in test [4] and 0.00524 (inactive) in test [6]. In addition, the NADPH fluorescence slope in test [5] was -3e-05 (inactive).

As for `O=C1CC(c2ccco2)=Nc2ccccc2N1`, in test [1], the cell count worked out at 195. The inhibition in test [1] is -13.4% (inactive); in test [3], 9.4% (inactive); in test [7], -1.5% (inactive); in test [8], -5.46% (inactive). For the same compound, in test [2], the inhibition of aggregation is 7.9% (inactive). Moreover, the nuclei count in test [2] was 78.3%; in test [3] it was 84.6%. The fluorescence slope is -0.573 (inactive) in test [4] and 0.00527 (inactive) in test [6]. Moreover, in test [5], the NADPH fluorescence slope is 1.4e-05 (inactive).

For `CCOc1cc(C(=O)N2CCN(c3ccccc3)CC2)cc(OCC)c1OCC`, the cell count in test [1] came out at 284. Also, the inhibition in test [1] is 14.5% (inactive); in test [3], 11.1% (inactive); in test [7] it was 12.4% (inactive); in test [8], 15.3% (inactive). In addition, the inhibition of aggregation in test [2] was 39.7% (active). Besides, the results for the nuclei count in test [2] and in test [3] were 88.2% and 90.3%, respectively. Also, the fluorescence slope in test [4] is -0.559 (inactive); in test [6], 0.00369 (inactive). For the same compound, the NADPH fluorescence slope in test [5] was -2.8e-05 (inactive).

As to `Cc1sc2ncnc(OCC(=O)N3CCN(S(=O)(=O)c4ccc(Cl)cc4)CC3)c2c1C`, in test [1], the cell count amounted to 682. Further, the inhibition was -9.4% (inactive) in test [1], -50.8% (inactive) in test [3], -76.1% (inactive) in test [7] and 98.9% (active) in test [8]. The inhibition of aggregation in test [2] is -30.8% (inactive). Also, the nuclei count in test [2] was found to be 122%; in test [3] it was 124%. The fluorescence slope in test [4] was -0.612 (inactive); in test [6], 0.00511 (inactive). The NADPH fluorescence slope in test [5] is -4.9e-06 (inactive).

On to `CCOc1ncccc1C(=O)Nc1ccc2c(C)cc(=O)oc2c1`, for which the cell count in test [1] stood at 585. Further, the inhibition in test [1] is 5.8% (inactive); in test [3] it was -26.9% (inactive); in test [7] it was 10.1% (inactive); in test [8] it was 4.34% (inactive). Further, in test [2], the inhibition of aggregation was 10% (inactive). Moreover, the figures for the nuclei count in test [2] and in test [3] were 92.5% and 96.9%, respectively. Besides, the fluorescence slope is -0.535 (inactive) in test [4] and 0.00712 (inactive) in test [6]. For the same compound, the NADPH fluorescence slope in test [5] was -3.1e-05 (inactive).

Turning to `CN(CC(=O)Nc1ccccc1Cl)C(=O)COC(=O)CNC(=O)c1ccc(Br)o1`, the cell count in test [1] came to 436. Moreover, the inhibition was -13.1% (inactive) in test [1], -13.8% (inactive) in test [3], 15.4% (inactive) in test [7] and 30.4% (inactive) in test [8]. Further, in test [2], the inhibition of aggregation is -3.1% (inactive). Besides, the nuclei count in test [2] was found to be 115%; in test [3], 107%. Besides, the figures for the fluorescence slope in test [4] and in test [6] were -0.607 (inactive) and 0.00546 (inactive), respectively. Moreover, the NADPH fluorescence slope in test [5] is 2.6e-05 (inactive).

Regarding `N#Cc1c(N)nc(SCc2ccncc2)c(C#N)c1-c1cccs1`, the cell count in test [1] was found to be 321. The inhibition in test [1] is 10.9% (inactive); in test [3], 13.8% (inactive); in test [7], 26.1% (inactive); in test [8], 25.1% (inactive). For the same compound, the inhibition of aggregation in test [2] was -2.2% (inactive). Moreover, the nuclei count was 32.8% in test [2] and 107% in test [3]. The fluorescence slope in test [4] was -0.529 (inactive); in test [6], 0.0051 (inactive). Besides, the NADPH fluorescence slope in test [5] is -2.3e-05 (inactive).

With `Cc1cc(C)c2c(N)c(C(=O)N3CCN(c4ncccn4)CC3)sc2n1`, the cell count in test [1] amounted to 663. The inhibition is -9.1% (inactive) in test [1], -10.2% (inactive) in test [3], -3.01% (inactive) in test [7] and -25.1% (inactive) in test [8]. The inhibition of aggregation in test [2] was 5.1% (inactive). Moreover, the nuclei count in test [2] is 69.4%; in test [3] it was 101%. Also, the fluorescence slope in test [4] was -0.559 (inactive); in test [6], 0.00421 (inactive). Moreover, the NADPH fluorescence slope in test [5] is -1.8e-05 (inactive).

One may read the inhibition as the relative decrease from the control value, in per cent.
